In ChEMBL document CHEMBL1140079, “Discovery of orally bioavailable cathepsin S inhibitors for the reversal of neuropathic pain” (J Med Chem, 2008):
Calls of active or inactive are those of the source.

Experiments:
[1] = target: T1, Cathepsin K (Homo sapiens, UniProt P43235); test: Inhibition of human recombinant cathepsin K by fluorescence assay
T1 sequence (P43235 whole entry): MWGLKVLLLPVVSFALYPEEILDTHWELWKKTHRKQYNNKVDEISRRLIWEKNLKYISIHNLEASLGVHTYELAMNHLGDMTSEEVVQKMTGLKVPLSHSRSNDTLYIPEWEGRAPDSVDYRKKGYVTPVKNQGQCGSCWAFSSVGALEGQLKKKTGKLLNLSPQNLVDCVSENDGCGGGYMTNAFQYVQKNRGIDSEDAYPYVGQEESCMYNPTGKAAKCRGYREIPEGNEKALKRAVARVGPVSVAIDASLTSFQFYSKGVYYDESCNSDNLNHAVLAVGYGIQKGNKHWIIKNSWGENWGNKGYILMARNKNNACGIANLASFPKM
In short: (§1)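 Recombinant human enzymes in a fluorescence assay; substrate Z-Phe-Arg-MCA for cathepsins K and L, Z-Leu-Leu-Arg-MCA for cathepsin S. Means of two experiments, each run in duplicate; individual points within a 2-fold range of each other.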

[2] = target: Procathepsin L (Homo sapiens, UniProt P07711); test: Inhibition of human recombinant cathepsin L by fluorescence assay; in short: as §1
Chain of Procathepsin L (Homo sapiens, UniProt P07711) (P07711 whole entry): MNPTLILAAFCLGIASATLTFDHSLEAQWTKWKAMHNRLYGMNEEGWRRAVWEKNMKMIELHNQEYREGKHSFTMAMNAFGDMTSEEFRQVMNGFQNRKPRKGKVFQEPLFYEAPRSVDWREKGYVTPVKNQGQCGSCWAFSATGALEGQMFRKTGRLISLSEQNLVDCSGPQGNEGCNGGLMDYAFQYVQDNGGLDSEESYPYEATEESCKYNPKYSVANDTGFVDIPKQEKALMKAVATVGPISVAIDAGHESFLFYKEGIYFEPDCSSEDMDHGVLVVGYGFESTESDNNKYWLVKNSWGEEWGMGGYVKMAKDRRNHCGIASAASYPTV

[3] = Plasma clearance in Sprague-Dawley rat at 1 mg/kg, iv and 3 mg/kg, po by LC/MS analysis; assay type: ADME, organism-based
In short: (§2)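 Male Sprague-Dawley rats dosed orally at 3 mg/kg as a suspension and intravenously at 1 mg/kg as a bolus. Plasma levels quantified by LC/MS. Oral AUC and Cmax dose-normalized to 1 mg/kg. Means ± SD of three individual experiments.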

[4] = Terminal elimination half life in Sprague-Dawley rat at 1 mg/kg, iv by LC/MS analysis; assay type: ADME, organism-based; design: dose 1 mg/kg, route intravenous; settings: in vivo; in short: as §2
[5] = Bioavailability in Sprague-Dawley rat at 1 mg/kg, iv and 3 mg/kg, po by LC/MS analysis; assay type: ADME, organism-based; settings: in vivo; in short: as §2
[6] = Cmax in Sprague-Dawley rat at 3 mg/kg, po by LC/MS analysis; assay type: ADME, organism-based; design: dose 3 mg/kg, route oral; settings: in vivo; in short: as §2
[7] = Volume of distribution in Sprague-Dawley rat at 1 mg/kg, iv and 3 mg/kg, po by LC/MS analysis; assay type: ADME, organism-based; settings: in vivo; in short: as §2
[8] = Inhibition of rat cathepsin S glycine 137 mutant by fluorescence assay
In short: (§3)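 Recombinant rat cathepsins K, L, S (137Gly and 137Cys forms) and mouse cathepsin S in a fluorescence assay. Substrates: Z-Phe-Arg-MCA for K and L, Z-Leu-Leu-Arg-MCA for S. IC50 reported as means ± SD of three experiments.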

[9] = Inhibition of rat cathepsin S cysteine 137 mutant by fluorescence assay; in short: as §3
[10] = target: T2, Cathepsin K (Rattus norvegicus, UniProt O35186); test: Inhibition of rat cathepsin K by fluorescence assay; in short: as §3
T2 sequence (O35186 whole entry): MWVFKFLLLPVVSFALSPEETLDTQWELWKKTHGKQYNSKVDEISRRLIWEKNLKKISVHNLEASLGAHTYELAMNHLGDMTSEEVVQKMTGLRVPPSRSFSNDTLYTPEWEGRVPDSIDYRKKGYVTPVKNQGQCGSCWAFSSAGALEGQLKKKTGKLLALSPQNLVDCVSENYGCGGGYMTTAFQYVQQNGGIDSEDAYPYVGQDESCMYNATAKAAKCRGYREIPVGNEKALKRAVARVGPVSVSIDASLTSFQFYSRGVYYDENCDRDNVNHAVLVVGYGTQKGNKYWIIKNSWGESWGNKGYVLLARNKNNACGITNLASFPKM

[11] = target: T3, Procathepsin L (Rattus norvegicus, UniProt P07154); test: Inhibition of rat cathepsin L by fluorescence assay; in short: as §3
T3 sequence (P07154 whole entry): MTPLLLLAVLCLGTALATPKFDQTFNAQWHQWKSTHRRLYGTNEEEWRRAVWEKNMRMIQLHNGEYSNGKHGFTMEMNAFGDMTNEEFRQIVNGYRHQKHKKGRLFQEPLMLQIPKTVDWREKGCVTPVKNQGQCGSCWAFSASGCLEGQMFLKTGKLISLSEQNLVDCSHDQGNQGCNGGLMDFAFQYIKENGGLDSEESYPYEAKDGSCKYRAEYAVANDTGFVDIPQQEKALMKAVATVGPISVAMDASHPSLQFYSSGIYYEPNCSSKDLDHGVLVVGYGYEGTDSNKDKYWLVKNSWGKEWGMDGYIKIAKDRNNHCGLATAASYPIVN

[12] = target: Cathepsin S (Mus musculus, UniProt O70370); test: Inhibition of mouse cathepsin S by fluorescence assay; in short: as §3
[13] = species on record: Rattus norvegicus; test: Selectivity for rat cathepsin S glycine 137 mutant over rat cathepsin K
In short: (§4)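 Recombinant rat cathepsins in a fluorescence assay with MCA substrates: Z-Leu-Leu-Arg-MCA for cathepsin S (137Gly form), Z-Phe-Arg-MCA for K and L, and Z-Arg-Arg-MCA for B. IC50 values were taken as means ± SD of three experiments, and selectivity was compared from the IC50 values against the S enzyme and each other cathepsin.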

[14] = species on record: Rattus norvegicus; test: Selectivity for rat cathepsin S glycine 137 mutant over rat cathepsin L; in short: as §4
[15] = species on record: Rattus norvegicus; test: Selectivity for rat cathepsin S glycine 137 mutant over rat cathepsin B; in short: as §4
[16] = target: Cathepsin S (Homo sapiens, UniProt P25774); test: Inhibition of human recombinant cathepsin S by fluorescence assay; in short: as §1
Chain of Cathepsin S (Homo sapiens, UniProt P25774) (P25774 whole entry): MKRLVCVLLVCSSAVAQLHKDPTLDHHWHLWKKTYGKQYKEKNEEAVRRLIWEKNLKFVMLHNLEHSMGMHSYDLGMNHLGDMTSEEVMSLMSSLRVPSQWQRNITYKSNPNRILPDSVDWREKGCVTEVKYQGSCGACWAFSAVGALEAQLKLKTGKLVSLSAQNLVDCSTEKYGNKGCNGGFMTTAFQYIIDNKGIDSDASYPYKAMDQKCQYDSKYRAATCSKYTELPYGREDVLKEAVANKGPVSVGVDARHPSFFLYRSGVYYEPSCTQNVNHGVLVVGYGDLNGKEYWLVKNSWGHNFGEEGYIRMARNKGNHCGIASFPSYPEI

[17] = species on record: Homo sapiens; test: Selectivity for human recombinant cathepsin S over human cathepsin B
[18] = species on record: Homo sapiens; test: Selectivity for human recombinant cathepsin S over human cathepsin C
[19] = species on record: Homo sapiens; test: Selectivity for human recombinant cathepsin S over human cathepsin H
[20] = species on record: Homo sapiens; test: Selectivity for human recombinant cathepsin S over human cathepsin X
[21] = target: Cathepsin B (Homo sapiens, UniProt P07858); test: Inhibition of human cathepsin B
[22] = target: Dipeptidyl peptidase 1 (Homo sapiens, UniProt P53634); test: Inhibition of human cathepsin C
Chain of Dipeptidyl peptidase 1 (P53634 25-134 limits assumed): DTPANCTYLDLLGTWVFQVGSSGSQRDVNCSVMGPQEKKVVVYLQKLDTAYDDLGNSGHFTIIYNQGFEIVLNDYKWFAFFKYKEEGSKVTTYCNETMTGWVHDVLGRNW
Chain of Dipeptidyl peptidase 1 (P53634 231-394 limits assumed): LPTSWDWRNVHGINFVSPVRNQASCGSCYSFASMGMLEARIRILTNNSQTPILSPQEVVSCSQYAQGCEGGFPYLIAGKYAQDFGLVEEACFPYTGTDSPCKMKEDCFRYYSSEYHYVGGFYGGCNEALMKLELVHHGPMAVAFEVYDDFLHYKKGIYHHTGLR
Chain of Dipeptidyl peptidase 1 (P53634 395-463 limits assumed): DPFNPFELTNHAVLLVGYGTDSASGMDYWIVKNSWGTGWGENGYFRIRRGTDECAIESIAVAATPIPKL

[23] = target: T4, Pro-cathepsin H (Homo sapiens, UniProt P09668); test: Inhibition of human cathepsin H
T4 sequence (P09668 whole entry): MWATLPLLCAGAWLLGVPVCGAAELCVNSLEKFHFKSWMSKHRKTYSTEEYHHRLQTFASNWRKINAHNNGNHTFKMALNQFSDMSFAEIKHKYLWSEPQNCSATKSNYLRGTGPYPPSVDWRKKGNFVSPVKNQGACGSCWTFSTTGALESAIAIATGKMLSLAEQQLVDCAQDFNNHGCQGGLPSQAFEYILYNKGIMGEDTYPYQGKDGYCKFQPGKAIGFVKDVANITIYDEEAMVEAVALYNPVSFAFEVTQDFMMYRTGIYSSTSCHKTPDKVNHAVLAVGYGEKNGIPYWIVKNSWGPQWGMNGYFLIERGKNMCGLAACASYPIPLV

[24] = Inhibition of human cathepsin X
[25] = target: Cathepsin S (Mus musculus) (UniProt O70370); test: Inhibition of cathepsin S-mediated proteolytic cleavage of MHC2 associated invariant chain in mouse splenocytes assessed as induction of accumulation of lip10; assay type: cell-based
[26] = species on record: Rattus norvegicus; test: Reversal of neuropathic mechanical hyperalgesia in Wistar rat sciatic nerve ligation model with cathepsin S glycine 137 mutation; assay type: functional, organism-based
In short: (§5)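 Partial sciatic nerve ligation in Wistar rats genotyped as 137Gly cathepsin S, with established mechanical hyperalgesia. Oral dosing in 0.5% methylcellulose/water; repeat regimen twice daily for 5 days, paw withdrawal thresholds 3 h post-dose. 6 animals/group; % reversal of hyperalgesia, mean ± SEM; ANOVA with Tukey's HSD versus vehicle.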

[27] = species on record: Rattus norvegicus; test: Reversal of neuropathic mechanical hyperalgesia in Wistar rat sciatic nerve ligation model with cathepsin S cysteine 137 mutation; assay type: functional, organism-based
[28] = system: Rattus norvegicus; test: Reversal of neuropathic mechanical hyperalgesia in Wistar rat sciatic nerve ligation model assessed as paw withdrawal threshold at 30 mg/kg, po administered twice daily for 5 days after 3 hrs; assay type: functional; in short: as §5
[29] = target: T5, Cytochrome P450 1A2 (Homo sapiens, UniProt P05177); test: Inhibition of CYP1A2 at 10 uM; assay type: ADME
T5 sequence (P05177 whole entry): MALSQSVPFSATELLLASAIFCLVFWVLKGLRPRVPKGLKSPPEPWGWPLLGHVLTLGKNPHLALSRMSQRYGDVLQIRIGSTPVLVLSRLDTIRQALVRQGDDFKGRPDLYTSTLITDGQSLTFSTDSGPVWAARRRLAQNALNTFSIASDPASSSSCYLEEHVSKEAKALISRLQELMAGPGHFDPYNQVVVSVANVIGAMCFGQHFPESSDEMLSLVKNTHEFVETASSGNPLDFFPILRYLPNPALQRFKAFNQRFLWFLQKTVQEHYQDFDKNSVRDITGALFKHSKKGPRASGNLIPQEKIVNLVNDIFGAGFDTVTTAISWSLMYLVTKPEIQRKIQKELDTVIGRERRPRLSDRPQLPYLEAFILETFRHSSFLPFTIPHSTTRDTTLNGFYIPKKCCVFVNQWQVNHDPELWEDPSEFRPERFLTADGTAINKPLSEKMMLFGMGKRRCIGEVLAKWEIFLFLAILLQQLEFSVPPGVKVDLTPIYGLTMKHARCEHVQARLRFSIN
In short: (§6)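 Tested against a panel of cytochrome P450 enzymes at a maximum concentration of 10 µM.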

[30] = target: Cytochrome P450 2C9 (Homo sapiens, UniProt P11712); test: Inhibition of CYP2C9 at 10 uM; assay type: ADME; in short: as §6
Chain of Cytochrome P450 2C9 (P11712 whole entry): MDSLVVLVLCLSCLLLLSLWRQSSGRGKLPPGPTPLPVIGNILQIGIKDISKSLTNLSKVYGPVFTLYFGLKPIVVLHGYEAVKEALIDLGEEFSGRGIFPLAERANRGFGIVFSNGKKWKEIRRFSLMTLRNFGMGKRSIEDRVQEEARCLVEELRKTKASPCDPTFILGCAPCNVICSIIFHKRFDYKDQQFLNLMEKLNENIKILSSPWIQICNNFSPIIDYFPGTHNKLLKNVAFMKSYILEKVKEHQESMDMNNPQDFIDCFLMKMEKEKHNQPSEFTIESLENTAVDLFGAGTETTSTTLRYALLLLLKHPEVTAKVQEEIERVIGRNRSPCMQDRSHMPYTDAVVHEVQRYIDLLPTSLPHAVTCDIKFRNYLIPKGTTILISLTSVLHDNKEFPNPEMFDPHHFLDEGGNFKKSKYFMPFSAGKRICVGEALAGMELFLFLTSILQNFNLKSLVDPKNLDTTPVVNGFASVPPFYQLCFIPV

[31] = target: Cytochrome P450 2C19 (Homo sapiens, UniProt P33261); test: Inhibition of CYP2C19 at 10 uM; assay type: ADME; in short: as §6
Chain of Cytochrome P450 2C19 (P33261 whole entry): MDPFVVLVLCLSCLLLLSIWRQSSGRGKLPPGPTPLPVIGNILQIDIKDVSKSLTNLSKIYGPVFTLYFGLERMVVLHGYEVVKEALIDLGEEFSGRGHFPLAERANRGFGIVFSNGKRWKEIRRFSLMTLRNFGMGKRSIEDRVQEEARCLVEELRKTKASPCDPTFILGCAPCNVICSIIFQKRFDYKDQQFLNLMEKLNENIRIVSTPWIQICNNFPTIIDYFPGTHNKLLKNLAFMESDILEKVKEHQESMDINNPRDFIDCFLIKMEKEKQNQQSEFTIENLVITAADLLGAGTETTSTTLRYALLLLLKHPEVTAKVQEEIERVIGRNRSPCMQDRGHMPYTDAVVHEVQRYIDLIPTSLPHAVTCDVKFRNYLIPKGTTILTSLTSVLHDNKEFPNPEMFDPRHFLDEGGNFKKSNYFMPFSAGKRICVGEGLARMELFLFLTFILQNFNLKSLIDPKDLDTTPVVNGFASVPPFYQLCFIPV

[32] = target: Cytochrome P450 2D6 (Homo sapiens, UniProt P10635); test: Inhibition of CYP2D6 at 10 uM; assay type: ADME; in short: as §6
Chain of Cytochrome P450 2D6 (P10635 whole entry): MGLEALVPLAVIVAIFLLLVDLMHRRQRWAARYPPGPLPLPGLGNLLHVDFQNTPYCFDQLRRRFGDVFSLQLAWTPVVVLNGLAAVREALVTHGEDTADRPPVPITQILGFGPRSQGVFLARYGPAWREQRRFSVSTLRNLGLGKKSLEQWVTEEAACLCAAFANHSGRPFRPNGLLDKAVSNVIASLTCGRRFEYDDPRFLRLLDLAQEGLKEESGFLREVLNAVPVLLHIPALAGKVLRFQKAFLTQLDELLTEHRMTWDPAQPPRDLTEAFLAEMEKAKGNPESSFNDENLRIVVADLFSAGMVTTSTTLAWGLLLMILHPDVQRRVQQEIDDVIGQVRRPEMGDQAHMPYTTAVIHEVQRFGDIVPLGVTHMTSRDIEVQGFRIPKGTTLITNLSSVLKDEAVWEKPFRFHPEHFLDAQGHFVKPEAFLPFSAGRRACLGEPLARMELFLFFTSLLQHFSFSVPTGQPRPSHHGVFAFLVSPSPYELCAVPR

[33] = target: Cytochrome P450 3A4 (Homo sapiens, UniProt P08684); test: Inhibition of CYP3A4 at 10 uM; assay type: ADME; in short: as §6
Chain of Cytochrome P450 3A4 (P08684 whole entry): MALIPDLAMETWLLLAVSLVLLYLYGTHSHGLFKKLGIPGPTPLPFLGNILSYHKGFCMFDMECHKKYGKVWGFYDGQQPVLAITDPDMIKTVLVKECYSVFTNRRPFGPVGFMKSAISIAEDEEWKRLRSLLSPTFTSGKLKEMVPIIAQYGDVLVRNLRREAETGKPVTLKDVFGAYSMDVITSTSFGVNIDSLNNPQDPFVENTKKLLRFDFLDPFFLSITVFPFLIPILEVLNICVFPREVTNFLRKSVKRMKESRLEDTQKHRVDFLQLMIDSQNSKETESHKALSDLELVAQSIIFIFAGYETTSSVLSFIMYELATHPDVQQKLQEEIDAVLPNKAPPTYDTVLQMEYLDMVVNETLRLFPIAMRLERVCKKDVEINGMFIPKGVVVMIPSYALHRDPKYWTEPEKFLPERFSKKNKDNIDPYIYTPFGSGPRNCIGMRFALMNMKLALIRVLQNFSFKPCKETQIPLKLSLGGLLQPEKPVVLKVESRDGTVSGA

[34] = Genotoxicity in liver S9 fraction by Ames test; assay type: toxicity, subcellular
In short: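 Standard Ames test run with liver S9 enzyme.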

[35] = target: Cathepsin S (Mus musculus) (UniProt O70370); test: Inhibition of cathepsin S-mediated proteolytic cleavage of MHC2 associated invariant chain in mouse splenocytes assessed as induction of accumulation of lip10 at 1 µM

| Structure (SMILES) | IC50 [1] [nM] | IC50 [2] [nM] | clearance [3] [mL/min/kg] | half-life [4] [min] | bioavailability [5] [%] | Cmax [6] [nM] | Vd [7] [L/kg] | IC50 [8] [nM] | IC50 [9] [nM] | IC50 [10] [nM] | IC50 [11] [nM] | IC50 [12] [nM] | Activity [13] | Activity [14] | Activity [15] | IC50 [16] [nM] | other results |
| --- | --- | --- | --- | --- | --- | --- | --- | --- | --- | --- | --- | --- | --- | --- | --- | --- | --- |
| CC(=O)N1CCN(c2ccc(OCc3cc4cnc(C#N)nc4n3CCC3CCCCC3)cc2)CC1 | 1650 | 5200 | 65 | 66 | 53 | 61 | 5.6 | 10 | > 10000 | > 10000 | > 10000 | 10 | > 100 | > 100 | > 100 |  |  |
| CC(=O)N1CCCN(c2ccc(OCc3cc4cnc(C#N)nc4n3CCC3CCCCC3)cc2)CC1 | 290 | > 1000 |  |  |  |  |  |  |  |  |  |  |  |  |  | 11 |  |
| CC(=O)N1CCN(c2ccc(OCc3cc4cnc(C#N)nc4n3CCC3CCCC3)cc2)CC1 | 79 | 2300 |  |  |  |  |  |  |  |  |  |  |  |  |  | 5 |  |
| CC(=O)N1CCN(c2ccc(OCc3cc4cnc(C#N)nc4n3CCC3CCC(F)(F)CC3)cc2)CC1 | 5400 | 6200 | 51.7 | 42 | 21 | 37 | 3.7 | 28 | > 10000 | > 10000 | > 10000 | 20 | > 100 | > 100 | > 100 | 10 | Ki [16]: 4 nM; Activity [17]: > 100; Activity [18]: > 100; Activity [19]: > 100; Activity [20]: > 100; IC50 [21]: > 30000 nM; Ki [22]: > 10000 nM; Ki [23]: > 10000 nM; Ki [24]: 650 nM; Activity [25]: Dose-dependent effect; Activity [26]: Dose-dependent effect; Activity [27]: inactive; Activity [28]: 40%; Activity [29]: Not Active; Activity [30]: Not Active; Activity [31]: Not Active; Activity [32]: Not Active; Activity [33]: Not Active; Activity [34]: Non-toxic; Activity [35]: Active |
